Data as given in ChEMBL document CHEMBL1811822, “P2-P1' macrocyclization of P2 phenylglycine based HCV NS3 protease inhibitors using ring-closing metathesis” (Bioorg Med Chem, 2011).

What was measured:
[1] = Inhibition of HCV NS3 protease; design: species or system Hepacivirus hominis
In short: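 Full-length NS3 protein (protease–helicase/NTPase domains) from HCV genotype 1a, wild-type, with a 16-residue NS4A activating-region peptide. Protease activity was read by FRET. Enzyme at 1 nM was incubated 10 min at 30 °C in 50 mM HEPES, pH 7.5. Ki values were derived and reported with standard deviation.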

[2] = Inhibition of protease activity of full-length HCV genotype 1a NS3 protease by FRET assay
[3] = system: Hepatitis C virus; assay: Antiviral activity against HCV 1b infected in human HuH7 cells assessed as inhibition of viral replication by luciferase assay; format: functional, organism-based, Hepacivirus hominis; settings: genotype 1b, Huh-7
[4] = system: Hepatitis C virus; assay: Antiviral activity against HCV; format: functional, organism-based, Hepacivirus hominis

SMILES | Ki [2] | other results
C=CCCCS(=O)(=O)NC(=O)[C@H](CCC)NC(=O)[C@@H](NC(=O)[C@@H](NC(=O)OC(C)(C)C)C(C)(C)C)c1ccc(Oc2cc(-c3ccccc3)nc3cc(OC)ccc23)c(C=C)c1 |  | Ki [1]: 63 nM
C=CCCCS(=O)(=O)NC(=O)[C@H](CCC)NC(=O)[C@H](NC(=O)[C@@H](NC(=O)OC(C)(C)C)C(C)(C)C)c1ccc(Oc2cc(-c3ccccc3)nc3cc(OC)ccc23)c(C=C)c1 |  | Ki [1]: 48 nM
CCC[C@@H]1NC(=O)[C@H](NC(=O)[C@@H](NC(=O)OC(C)(C)C)C(C)(C)C)c2ccc(Oc3cc(-c4ccccc4)nc4cc(OC)ccc34)c(c2)/C=C\CC2(CC2)S(=O)(=O)NC1=O | 870 nM | 
CCC[C@@H]1NC(=O)[C@@H](NC(=O)[C@@H](NC(=O)OC(C)(C)C)C(C)(C)C)c2ccc(Oc3cc(-c4ccccc4)nc4cc(OC)ccc34)c(c2)/C=C\Cc2ccccc2S(=O)(=O)NC1=O | 190 nM | 
CCC[C@@H]1NC(=O)[C@@H](NC(=O)[C@@H](NC(=O)OC(C)(C)C)C(C)(C)C)c2ccc(Oc3cc(-c4ccccc4)nc4cc(OC)ccc34)c(c2)/C=C\c2ccccc2S(=O)(=O)NC1=O | 170 nM | 
CCC[C@@H]1NC(=O)[C@@H](NC(=O)[C@@H](NC(=O)OC(C)(C)C)C(C)(C)C)c2ccc(Oc3cc(-c4ccccc4)nc4cc(OC)ccc34)c(c2)/C=C/c2ccccc2S(=O)(=O)NC1=O | 150 nM | 
CCC[C@@H]1NC(=O)[C@@H](NC(=O)[C@@H](NC(=O)OC(C)(C)C)C(C)(C)C)c2ccc(Oc3cc(-c4ccccc4)nc4cc(OC)ccc34)c(c2)CCCc2ccccc2S(=O)(=O)NC1=O | 250 nM | 
CCC[C@@H]1NC(=O)[C@@H](NC(=O)[C@@H](NC(=O)OC(C)(C)C)C(C)(C)C)c2ccc(Oc3cc(-c4ccccc4)nc4cc(OC)ccc34)c(c2)/C=C\CC2(CC2)S(=O)(=O)NC1=O | 110 nM | 
CCC[C@@H]1NC(=O)[C@@H](NC(=O)[C@@H](NC(=O)OC(C)(C)C)C(C)(C)C)c2ccc(Oc3cc(-c4ccccc4)nc4cc(OC)ccc34)c(c2)/C=C\CCCS(=O)(=O)NC1=O | 390 nM | 
CCC[C@@H]1NC(=O)[C@@H](NC(=O)[C@@H](NC(=O)OC(C)(C)C)C(C)(C)C)c2ccc(Oc3cc(-c4ccccc4)nc4cc(OC)ccc34)c(c2)/C=C/CCCS(=O)(=O)NC1=O | 240 nM | EC50 [3]: 6 µM
CCC[C@@H]1NC(=O)[C@H](NC(=O)[C@@H](NC(=O)OC(C)(C)C)C(C)(C)C)c2ccc(Oc3cc(-c4ccccc4)nc4cc(OC)ccc34)c(c2)/C=C\CCCS(=O)(=O)NC1=O | 760 nM | 
CCC[C@@H]1NC(=O)[C@@H](NC(=O)[C@@H](NC(=O)OC(C)(C)C)C(C)(C)C)c2ccc(Oc3cc(-c4ccccc4)nc4cc(OC)ccc34)c(c2)/C=C\CCS(=O)(=O)NC1=O | 137 nM | 
CCC[C@@H]1NC(=O)[C@@H](NC(=O)[C@@H](NC(=O)OC(C)(C)C)C(C)(C)C)c2ccc(Oc3cc(-c4ccccc4)nc4cc(OC)ccc34)c(c2)/C=C/CCCCS(=O)(=O)NC1=O | 940 nM | 
CCC[C@@H]1NC(=O)[C@H](NC(=O)[C@@H](NC(=O)OC(C)(C)C)C(C)(C)C)c2ccc(Oc3cc(-c4ccccc4)nc4cc(OC)ccc34)c(c2)/C=C/CCCCS(=O)(=O)NC1=O | 710 nM | 
CCC[C@@H]1NC(=O)[C@@H](NC(=O)[C@@H](NC(=O)OC(C)(C)C)C(C)(C)C)c2ccc(Oc3cc(-c4ccccc4)nc4cc(OC)ccc34)c(c2)/C=C\CCCCS(=O)(=O)NC1=O | 320 nM | 
CCC[C@@H]1NC(=O)[C@@H](NC(=O)[C@@H](NC(=O)OC(C)(C)C)C(C)(C)C)c2ccc(Oc3cc(-c4ccccc4)nc4cc(OC)ccc34)c(c2)CCCCCCS(=O)(=O)NC1=O | 570 nM | 
CCC[C@@H]1NC(=O)[C@@H](NC(=O)[C@@H](NC(=O)OC(C)(C)C)C(C)(C)C)c2ccc(Oc3cc(-c4ccccc4)nc4cc(OC)ccc34)c(c2)C/C=C/CS(=O)(=O)NC1=O | 222 nM | 
CCC[C@@H]1NC(=O)[C@@H](NC(=O)[C@@H](NC(=O)OC(C)(C)C)C(C)(C)C)c2ccc(Oc3cc(-c4ccccc4)nc4cc(OC)ccc34)c(c2)C/C=C/CCS(=O)(=O)NC1=O (mixture of isomers) | 470 nM | 
COc1ccc2c(O[C@@H]3C[C@H]4C(=O)N[C@]5(C(=O)O)C[C@H]5/C=C\CCCCC[C@H](NC(=O)OC5CCCC5)C(=O)N4C3)cc(-c3csc(NC(C)C)n3)nc2c1 [CILUPREVIR] |  | EC50 [4]: 350 nM; Ki [1]: 40 nM
CC(C)(C)OC(=O)N[C@H]1CCCCC/C=C\[C@@H]2C[C@@]2(C(=O)NS(=O)(=O)C2CC2)NC(=O)[C@@H]2C[C@@H](OC(=O)N3Cc4cccc(F)c4C3)CN2C1=O [DANOPREVIR] |  | EC50 [4]: 0.6 nM
